M4 PAM: human M4 muscarinic receptor positive allosteric modulators, primary screen, CHO-K1 cells, Fluo-8 calcium fluorescence; AID 624126, 2012; 0.4% of 360,000 active; CHO-K1 hM4/Gqi5, ACh EC20; 0% = ACh EC20, 100% = maximal ACh; activation, % at 3 µM;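 active = activation above its plate's cutoff, the mean activation of sample wells plus 3 SD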
Target sequence (P08173 whole entry, looked up): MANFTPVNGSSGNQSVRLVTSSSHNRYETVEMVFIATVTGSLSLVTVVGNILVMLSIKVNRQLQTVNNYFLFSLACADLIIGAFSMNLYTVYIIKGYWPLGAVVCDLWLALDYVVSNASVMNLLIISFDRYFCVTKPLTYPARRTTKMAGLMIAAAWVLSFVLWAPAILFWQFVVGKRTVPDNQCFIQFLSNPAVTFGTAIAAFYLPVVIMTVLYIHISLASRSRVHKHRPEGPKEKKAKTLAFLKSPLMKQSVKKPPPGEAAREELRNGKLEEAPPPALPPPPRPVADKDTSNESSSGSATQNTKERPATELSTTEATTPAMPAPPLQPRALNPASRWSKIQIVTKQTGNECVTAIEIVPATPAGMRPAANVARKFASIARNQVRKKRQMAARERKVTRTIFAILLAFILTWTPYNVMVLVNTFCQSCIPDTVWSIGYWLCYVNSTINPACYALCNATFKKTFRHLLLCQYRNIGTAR
CHRM5 agonist: human M5 muscarinic receptor agonists, primary screen, CHO-K1 cells, Fluo-8 calcium fluorescence. 0.19% of 360,000 active. CHO-K1 hM5 cells; 0% DMSO wells, 100% maximal acetylcholine response. activation, % at 3 µM. Muscarinic acetylcholine receptor M5 (Homo sapiens), P08912;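 active = activation above the run's mean over test compounds plus 3 SD, cut at about 23% in these data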;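 also: signal is peak over basal fluorescence ratio across the kinetic read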
CHRM5 PAM: human M5 muscarinic receptor positive allosteric modulators, primary screen, CHO-K1 cells, Fluo-8 calcium fluorescence. Muscarinic acetylcholine receptor M5 (Homo sapiens), P08912. AID 624038, 2012. CHO-K1 hM5, ACh EC20 PAM; 0% = ACh EC20, 100% = ACh EC100. 0.3% of 360,000 active. activation, % at 3 µM;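 active = activation above the run cutoff, the mean activation of all test compounds plus 3 SD, cut at about 18% in these data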
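Probe or stimulus: acetylcholine, EC20 level; Assay system: human M5 receptor in CHO-K1 cells; Schedule: compound preincubation 140 s before EC20 acetylcholine addition; Technique: intracellular calcium via Fluo-8 fluorescence; Dosing: single-point, 3 µM nominal; Read-out basis: percent activation from peak-over-basal fluorescence ratio, scaled EC20-to-EC100 acetylcholine; Repeats: one well per compound, no replicates.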
M5 antag: human M5 muscarinic receptor antagonists, primary screen, CHO cells, Fluo-8 calcium fluorescence; Muscarinic acetylcholine receptor M5 (Homo sapiens), P08912; CHO-hM5 cells, ACh EC80; inhibition, % at 3 µM; 0.59% of 360,000 active; AID 624040, 2012;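 active = inhibition above a per-plate cutoff, the mean of that plate's test compounds plus 3 SD, cut at about 27% in these data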
CHRM4 antagonist: human M4 muscarinic receptor antagonists, primary screen, CHO cells, Fluo-8 calcium fluorescence; Muscarinic acetylcholine receptor M4 (Homo sapiens), P08173; CHO-hM4 cells, ACh EC80; inhibition, % at 3 µM; 0.73% of 360,000 active;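 active = inhibition above its plate's cutoff, the mean inhibition of sample wells plus 3 SD, cut at about 27% in these data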
CHRM4 agonist: human M4 muscarinic receptor agonists, primary screen, CHO-K1 cells, Fluo-8 calcium fluorescence; CHO-K1 hM4/Gqi5; vehicle 0%, full acetylcholine response 100%; 0.14% of 360,000 active; Muscarinic acetylcholine receptor M4 (Homo sapiens), P08173; activation, % at 3 µM;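 active = activation above the run mean over all test wells plus 3 SD, cut at about 32% in these data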;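 also: peak over basal fluorescence ratio per well then scaled between controls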
Large screens that a line does not name were inactive. Only some compounds are listed: those with a hit (about 1.8% of all), similar ones and a draw of the others.

Cc1cccc(C(=O)NC(=S)NNC(=O)COc2c(C)cccc2C)c1	M4 PAM 22.9
CCOC(=O)N1CCN(C(=O)C(=O)Nc2sc3c(c2C(=O)O)CC(C)(C)OC3)CC1	none
Cc1cc(NC(=O)COc2c(C)cccc2C)no1	none
Cc1cccc(NC(=O)CCc2ccc(N3C(N)=NC(N)=NC3(C)C)cc2)c1	none
CCCCS(=O)(=O)/C=C\C=C/S(=O)(=O)CCCC	CHRM4 antagonist 37.2
COc1ccc(C(=O)Nn2c(SCc3ccc([N+](=O)[O-])cc3)nc3ccccc3c2=O)cc1	CHRM5 PAM 18
CC(C)(C)C(=O)CC1(O)C(=O)N(Cc2ccc(Cl)cc2)c2ccccc21 (stereo not given)	M4 PAM 38
Cc1cc(C(=O)N2CCN(c3ccc([N+](=O)[O-])cc3)CC2)c(C)o1	none
CC1=[N+](C)c2c(ccc3cccnc23)C1(C)C	M5 antag 37, CHRM4 antagonist 35
Cn1nnnc1SCC(=O)Nc1ncc(C(F)(F)F)cc1Cl	none
CN(CC(=O)Nc1ccc(OC(F)(F)F)cc1)C(=O)c1ccccc1SCC(=O)N1CCCC1	none
COc1ccc(C(=O)N/N=C2\SCC(=O)N2Cc2ccc3c(c2)OCO3)c(OC)c1	M5 antag 31
Cc1ccccc1Cn1c(C)c(C(=O)NCc2cccc(Cl)c2)sc1=O	none
CN(C(=O)CN1C(=O)S/C(=C\c2ccccc2)C1=O)C1CCS(=O)(=O)C1 (stereo not given)	none
O=C(COC(=O)/C=C/c1ccc(S(=O)(=O)N2CCOCC2)cc1)NCc1ccc(Cl)cc1	CHRM5 PAM 19.4
CCC(C)(C)c1ccc(OCCCC[n+]2ccccc2)c(C(C)(C)CC)c1	none
Cc1c(CCOC(=O)C23CC4CC(CC(C4)C2)C3)sc[n+]1Cc1ccccc1	none
Cc1noc(C)c1COc1ccc(CC(=O)NCCc2ccccn2)cc1	none
O=C(CSc1nnc(NC(=O)c2ccco2)s1)Nc1ccccc1F	M4 PAM 24.5
Cn1c(=O)ccc2ccccc21	none
O=C1N/C(=N/c2ccccn2)SC1Cc1ccccc1 (stereo not given)	none
COC(=O)c1ccc(Oc2ccc3nnc(C)n3n2)cc1	none
CCCCCCCCC[n+]1cccc2c3ccccc3ccc21	M5 antag 40.7, CHRM4 antagonist 69.7
c1ccn2cc(C34CC5CC(CC(C5)C3)C4)nc2c1	CHRM4 antagonist 60.0
COc1ccccc1Oc1ncnc2c1cnn2-c1ccccc1	none
CCN1CCN(S(=O)(=O)Cc2ccccc2Cl)CC1	none
CC(C)c1ccccc1OCCCCCN1CCOCC1	CHRM4 antagonist 32
CCCCNc1nc(NCc2ccccc2)nc2ccccc12	CHRM5 agonist 80.1, M5 antag 82.2, CHRM4 antagonist 90.0, CHRM4 agonist 105.4
CCC(C)NC(=O)C1CCCN(c2nc(C)cc(OC)n2)C1 (stereo not given)	M4 PAM 24.6, CHRM5 PAM 20.4
CCOC(=O)CN1N=C(/C=C/c2ccccc2)CCC1=O	CHRM5 agonist 27.8
COc1ccc(OC)c(S(=O)(=O)N2CCCC(C)C2)c1 (stereo not given)	M4 PAM 28
O=C(Nc1cc(S(=O)(=O)N2CCCCC2)ccc1Cl)c1ccccc1NS(=O)(=O)c1ccc(F)cc1	M5 antag 30
Cc1ccc2nc(C)cc(C(=O)NC3CCCCCC3)c2c1	M4 PAM 25
CN(Cc1ccccc1)C(=O)C(=O)c1ccccc1	none
CCOC(=O)Cn1cnc(-c2ccc([N+](=O)[O-])cc2)c1	M4 PAM 27
Cc1ccccc1C(=O)Nc1ccccc1C(=O)N/N=C\c1ccco1	M4 PAM 31
O=C(NCc1ccccc1)C(c1ccco1)N(C(=O)c1ccccn1)c1ccccc1 (stereo not given)	M5 antag 49
COc1ccc(CCn2c(C3CCCCC3)nc3c(c(=O)c4ccccc4n3C)c2=O)cc1	CHRM4 agonist 45
Cc1ccc(S(=O)(=O)CCc2nc3ccccc3[nH]2)cc1	none
CCOc1ccc(NC(=O)c2ccc3c(c2)C(=O)N(Cc2ccncc2)C3=O)cc1	none
COc1ccc(OC)c(CC(=O)Nc2ccc3c(c2)c(=O)n(C)n3Cc2cccc(C(F)(F)F)c2)c1	none
O=C(Nc1ccc2nc(-c3ccco3)c(-c3ccco3)nc2c1)N1CCN(c2ccccn2)CC1	CHRM5 PAM 19.9
Cc1ccc2nc(-c3ccc(NC(=S)NC(=O)CC(C)C)cc3)sc2c1	none
O=C(CCc1ccccc1)N1CCN(c2ccc([N+](=O)[O-])cc2)CC1	M4 PAM 29.4
O=C1CCCN1CCCNCC(=O)N1c2ccccc2Sc2ccccc21	M5 antag 35, CHRM4 antagonist 52
CCC1CCCCN1CCCNC(=O)C1CCCN(c2nn3c(=O)cc(C)nc3s2)C1 (stereo not given)	none
C=CCNC(=O)Nc1ccc2nc(C)sc2c1	none
CCCCCCn1cc(C(=O)OCC)c(=O)c2cc(F)c(F)cc21	M4 PAM 38
O=C(CN1CCN(c2ccccn2)CC1)Nc1ccc(F)cc1F	none
COc1ccc(C2CC3(CC(C)(C)NC(=S)N3)Oc3cc(O)cc(C)c32)cc1 (stereo not given)	none
CCOC(=O)C1CCN(S(=O)(=O)c2ccc3c(c2)CCN3C(C)=O)CC1	M5 antag 32
Cc1cc(/C=N/NC(=O)C(=O)NCc2ccccn2)c(C)n1-c1cccc(Br)c1	none
CCN(CC)CCN1c2ccccc2Sc2ccccc21	M5 antag 99.1, CHRM4 antagonist 89.0
CCOC(=O)c1ccc(NC(=O)CSc2nc3ncccc3[nH]2)cc1	none
N#Cc1ccc(OCC(=O)N/N=C2\CCc3ccccc32)cc1	CHRM5 PAM 18.4
C[C@H](NS(=O)(=O)c1ccc(F)cc1)C(=O)OCC(=O)c1c(N)n(C)c(=O)n(C)c1=O	none
Nc1nnc(-c2cccc([N+](=O)[O-])c2)o1	none

Screening results from PubChem BioAssay.
